Results published in ChEMBL document CHEMBL1126882, “Orally active central dopamine and serotonin receptor ligands: 5-, 6-, 7-, and 8-[[trifluoromethyl)sulfonyl]oxy]-2-(di-n-propylamino)tetralins and the formation of active metabolites in vivo” (J Med Chem, 1993).
Calls of active or inactive are those of the source. The calls are words filed in the database; no cut-off is given here.

Experiments:
[1] = target: T1, Dopamine receptor (Rattus norvegicus) (UniProt P25115+P19020+P30729+P18901+P61169); test: Effective dose for half-maximal decrease in the accumulation of DOPA in reserpinized rat brain striatal area by sc administration; type: functional, organism-based
Procedure, shortened: (§1)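 Male Sprague-Dawley rats (200-300 g) got reserpine 5 mg/kg sc 18 h before. The test drug (saline) was given sc or po (po rats fasted 18 h), with NSD 1015, 30 min before decapitation. DOPA and 5-HTP in limbic, striatal and hemispheral tissue were measured by HPLC-ED. ED50 (half-maximal decrease) was taken from 4-6-dose curves, with deviation estimated graphically from SEM.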

[2] = Effective dose for half-maximal decrease in the accumulation of 5-hydroxytryptophan (5-HTP) in reserpinized rat brain limbic area by po administration; type: functional; procedure, shortened: as §1
Rattus norvegicus [3] = test: Effective dose for half-maximal decrease in the accumulation of 5-hydroxytryptophan (5-HTP) in reserpinized rat brain limbic area by sc administration; Inactive; type: functional, organism-based; procedure, shortened: as §1
Rattus norvegicus [4] = test: Effective dose for half-maximal decrease in the accumulation of 5-hydroxytryptophan (5-HTP) in reserpinized rat brain hemispheral area by sc administration; Inactive; type: functional, organism-based; procedure, shortened: as §1
[5] = Effective dose for half-maximal decrease in the accumulation of 5-hydroxytryptophan (5-HTP) in reserpinized rat brain hemispheral area by po administration; type: functional; procedure, shortened: as §1
[6] = Effective dose for half-maximal decrease in the accumulation of 5-hydroxytryptophan (5-HTP) in reserpinized rat brain striatal area by po administration; type: functional; procedure, shortened: as §1
[7] = target: T1, Dopamine receptor (Rattus norvegicus); test: Effective dose for half-maximal decrease in the accumulation of DOPA in reserpinized rat brain hemispheral area by po administration; type: functional, organism-based; procedure, shortened: as §1
[8] = target: T1, Dopamine receptor (Rattus norvegicus); test: Effective dose for half-maximal decrease in the accumulation of DOPA in reserpinized rat brain limbic area by po administration; type: functional, organism-based; procedure, shortened: as §1
D(2) dopamine receptor [9] = target: T2, D(2) dopamine receptor (Rattus norvegicus, UniProt P61169); test: Binding affinity against dopamine receptor D2 in rat brain tissue using [3H]spiperone; type: tissue-based
T2 sequence (P61169 whole entry): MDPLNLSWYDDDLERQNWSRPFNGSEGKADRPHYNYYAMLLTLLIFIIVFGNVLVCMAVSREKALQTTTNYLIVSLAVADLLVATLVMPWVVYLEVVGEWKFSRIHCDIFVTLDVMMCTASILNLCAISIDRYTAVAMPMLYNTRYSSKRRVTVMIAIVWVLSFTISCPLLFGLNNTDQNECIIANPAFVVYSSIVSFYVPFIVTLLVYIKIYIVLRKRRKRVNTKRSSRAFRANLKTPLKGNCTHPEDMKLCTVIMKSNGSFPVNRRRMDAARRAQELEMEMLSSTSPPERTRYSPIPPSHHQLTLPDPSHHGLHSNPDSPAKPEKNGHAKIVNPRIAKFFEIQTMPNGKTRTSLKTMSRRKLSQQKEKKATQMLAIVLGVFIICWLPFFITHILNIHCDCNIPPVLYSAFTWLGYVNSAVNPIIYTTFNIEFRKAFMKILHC
Procedure, shortened: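 Rat striatal membranes were prepared in 50 mM potassium phosphate (pH 7.4). They were incubated with 0.5 nM [3H]spiperone (3 mg original tissue) for 10 min at 37 °C. Specific binding was defined with 10 μM 6,7-ADTN. Six drug concentrations (10⁻⁴-10⁻⁹ M) were tested, in triplicate or in a single experiment.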

[10] = target: T1, Dopamine receptor (Rattus norvegicus); test: Effective dose for half-maximal decrease in the accumulation of DOPA in reserpinized rat brain striatal area by po administration; type: functional, organism-based; procedure, shortened: as §1
Rattus norvegicus [11] = test: Effective dose for half-maximal decrease in the accumulation of 5-hydroxytryptophan (5-HTP) in reserpinized rat brain striatal area by sc administration; Inactive; type: functional, organism-based; procedure, shortened: as §1
[12] = target: T1, Dopamine receptor (Rattus norvegicus); test: Effective dose for half-maximal decrease in the accumulation of DOPA in reserpinized rat brain limbic area by sc administration; type: functional, organism-based; procedure, shortened: as §1
[13] = target: T3, 5-hydroxytryptamine receptor 1A (Rattus norvegicus, UniProt P19327); test: Binding affinity against 5-hydroxytryptamine 1A receptor in homogenated rat brain tissue, using by [3H]8-OH-DPAT as radioligand; type: tissue-based
T3 sequence (P19327 whole entry): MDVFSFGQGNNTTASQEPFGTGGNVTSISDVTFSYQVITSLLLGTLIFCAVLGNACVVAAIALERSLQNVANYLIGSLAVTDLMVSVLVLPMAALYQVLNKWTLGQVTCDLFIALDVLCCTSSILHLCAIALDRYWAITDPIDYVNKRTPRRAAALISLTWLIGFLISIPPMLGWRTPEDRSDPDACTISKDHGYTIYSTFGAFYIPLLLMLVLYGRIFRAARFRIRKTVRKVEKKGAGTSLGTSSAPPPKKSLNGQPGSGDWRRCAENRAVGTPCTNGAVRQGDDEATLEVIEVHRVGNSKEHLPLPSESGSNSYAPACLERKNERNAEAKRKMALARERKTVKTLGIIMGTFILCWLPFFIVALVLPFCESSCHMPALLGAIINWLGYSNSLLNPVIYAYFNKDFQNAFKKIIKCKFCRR
Procedure, shortened: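 Rat brain homogenate was washed and preincubated in 50 mM Tris (pH 8.0) containing NaCl, CaCl2 and MgCl2, plus 10 μM pargyline. Nonspecific binding was defined with 10 μM 5-HT. Six drug concentrations (10⁻⁴-10⁻⁹ M) were tested, triplicate or single run. IC50 came from a semilog plot with linear regression.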

[14] = target: T1, Dopamine receptor (Rattus norvegicus); test: Effective dose for half-maximal decrease in the accumulation of DOPA in reserpinized rat brain hemispheral area by sc administration; Inactive; type: functional, organism-based; procedure, shortened: as §1
Rattus norvegicus [15] = test: post-synaptic agonistic effects by increase in locomotor activity at the dose of 50 umol/kg, sc in reserpinized rat (p<0.005); type: functional
[16] = target: T1, Dopamine receptor (Rattus norvegicus); test: Effective dose for half-maximal decrease in the accumulation of DOPA in reserpinized rat brain striatal area by sc administration; partial response at the highest dose tested; type: functional, organism-based; procedure, shortened: as §1
[17] = Effective dose for half-maximal decrease in the accumulation of 5-hydroxytryptophan (5-HTP) in reserpinized rat brain limbic area by sc administration; type: functional; procedure, shortened: as §1
[18] = Area under curve ratio was determined (po/iv); type: functional
Procedure, shortened: (§2)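 Male Sprague-Dawley rats (300 g) with arterial catheters were dosed 24 h after surgery. Doses: 40 μmol/kg po by gavage and 5 μmol/kg iv, or 20 po and 1 iv. Po rats were fasted 18 h. Blood was sampled from 5 min to 12 h and measured by GC-MS after extraction at pH 11 against an internal standard, samples in duplicate. AUC po/iv came from n = 4 per route. Half-life was read graphically from the oral elimination phase.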

Rattus norvegicus [19] = organism: Rattus norvegicus; test: DA agonist induced behavior was charecterised by increased locomotion, sniffing and licking.+ indicates low intensity of behavioral effect; type: functional, organism-based
Procedure, shortened: (§3)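 Male Sprague-Dawley rats (200-300 g) given reserpine 5 mg/kg sc in the neck 18 h before testing. The test compound, in 0.9% saline, was given sc in the neck (n = 4-5). Rats were placed singly in photocell motility meters right after dosing. Counts were recorded over 30 min, alongside gross behavioural observation of 5-HT and DA signs. Statistics: ANOVA with Fischer's PLSD versus reserpine controls.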

[20] = Half-lives were estimated from the elimination phase of the blood conc-time curve after oral administration; type: ADME, organism-based; settings: whole blood; procedure, shortened: as §2
[21] = target: T1, Dopamine receptor (Rattus norvegicus); test: Effective dose for half-maximal decrease in the accumulation of DOPA in reserpinized rat brain limbic area by po administration; partial response at the highest dose tested; type: functional, organism-based; procedure, shortened: as §1
[22] = Effective dose for half-maximal decrease in the accumulation of 5-hydroxytryptophan (5-HTP) in reserpinized rat brain hemispheral area by sc administration; type: functional; procedure, shortened: as §1
[23] = target: T1, Dopamine receptor (Rattus norvegicus); test: Effective dose for half-maximal decrease in the accumulation of DOPA in reserpinized rat brain limbic area by sc administration; partial response at the highest dose tested; type: functional, organism-based; procedure, shortened: as §1
[24] = Effective dose for half-maximal decrease in the accumulation of 5-hydroxytryptophan (5-HTP) in reserpinized rat brain striatal area by sc administration; type: functional; procedure, shortened: as §1
[25] = target: T1, Dopamine receptor (Rattus norvegicus); test: Effective dose for half-maximal decrease in the accumulation of DOPA in reserpinized rat brain striatal area by po administration; partial response at the highest dose tested; type: functional, organism-based; procedure, shortened: as §1
Rattus norvegicus [26] = test: post-synaptic agonistic effects by increase in locomotor activity at the dose of 2.2 umol/kg, sc in reserpinized rat; type: functional
Rattus norvegicus [27] = organism: Rattus norvegicus; test: DA agonist induced behavior was charecterised by increased locomotion, sniffing and licking.++ indicates high intensity of behavioral effect; type: functional, organism-based; procedure, shortened: as §3
Rattus norvegicus [28] = test: Effective dose for half-maximal decrease in the accumulation of 5-hydroxytryptophan (5-HTP) in reserpinized rat brain hemispheral area by sc administration; Partial response at the highest dose tested; type: functional, organism-based; procedure, shortened: as §1
Rattus norvegicus [29] = test: Effective dose for half-maximal decrease in the accumulation of 5-hydroxytryptophan (5-HTP) in reserpinized rat brain striatal area by po administration; Partial response at the highest dose tested; type: functional, organism-based; procedure, shortened: as §1
Rattus norvegicus [30] = test: Effective dose for half-maximal decrease in the accumulation of 5-hydroxytryptophan (5-HTP) in reserpinized rat brain striatal area by sc administration; Partial response at the highest dose tested; type: functional, organism-based; procedure, shortened: as §1
[31] = target: T1, Dopamine receptor (Rattus norvegicus); test: Effective dose for half-maximal decrease in the accumulation of DOPA in reserpinized rat brain hemispheral area by sc administration; Partial response at the highest dose tested; type: functional, organism-based; procedure, shortened: as §1
D(2) dopamine receptor [32] = target: T2, D(2) dopamine receptor; test: Binding affinity against dopamine receptor D2 in homogenated rat brain tissue, using by ([3H]N00437) as radioligand; type: tissue-based
Procedure, shortened: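 Striata from male Wistar rats were washed in Tris (pH 7.5) containing EDTA, KCl and CaCl2. Tissue (1.25 mg original) was incubated with 0.2 nM [3H]-N-0437 (final) for 90 min at 25 °C, then filtered and counted by scintillation. Nonspecific binding was defined with 1 μM 6,7-ADTN. IC50 was read from a hand-fitted sigmoid curve, in triplicate.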

Rattus norvegicus [33] = test: post-synaptic agonistic effects by increase in locomotor activity at the dose of 50 umol/kg, sc in reserpinized rat; type: functional

CCCN(CCC)C1CCc2c(cccc2OC)C1 (stereo unspecified)
ED50 [1]: 0.02 µmol/kg
ED50 [2]: 0.4 µmol/kg
ED50 (Rattus norvegicus [3]): inactive
ED50 (Rattus norvegicus [4]): inactive
ED50 [5]: 0.3 µmol/kg
ED50 [6]: 0.5 µmol/kg
ED50 [7]: 0.3 µmol/kg
ED50 [8]: 0.2 µmol/kg
Ki (D(2) dopamine receptor [9]): 100 nM
ED50 [10]: 0.2 µmol/kg
ED50 (Rattus norvegicus [11]): inactive
ED50 [12]: 0.01 µmol/kg
Ki [13]: 440 nM
ED50 [14]: inactive

CCCN(CCC)C1CCc2cccc(OS(=O)(=O)C(F)(F)F)c2C1 (stereo unspecified)
Counts/30 (Rattus norvegicus [15]): 110 min
ED50 [16]: Weak activity
ED50 [2]: 1.2 µmol/kg
ED50 [17]: 5.9 µmol/kg
ED50 [5]: 1.2 µmol/kg
ED50 [6]: 1.5 µmol/kg
ED50 [7]: 30 µmol/kg
Ki (D(2) dopamine receptor [9]): 670 nM
Ratio [18]: 11.2
Behavioral syndrome (Rattus norvegicus [19]): Partially active
half-life [20]: 1.5 h
ED50 [21]: Weak activity
ED50 [22]: 10 µmol/kg
Ki [13]: 9.6 nM
ED50 [14]: inactive
ED50 [23]: Weak activity
ED50 [24]: 15 µmol/kg
ED50 [25]: Weak activity

CCCN(CCC)[C@@H]1CCc2ccc(O)cc2C1
ED50 (Rattus norvegicus [3]): inactive
Counts/30 (Rattus norvegicus [26]): 100 counts/30 min
ED50 (Rattus norvegicus [4]): inactive
ED50 (Rattus norvegicus [11]): inactive
Behavioral observation (Rattus norvegicus [19]): Partially active
Ki [13]: 3260 nM

CCCN(CCC)C1CCc2c(cccc2OS(=O)(=O)C(F)(F)F)C1 (stereo unspecified)
Behavioral observation (Rattus norvegicus [27]): Active
ED50 (Rattus norvegicus [28]): Weak activity
ED50 [1]: 0.5 µmol/kg
ED50 [2]: 3 µmol/kg
ED50 (Rattus norvegicus [3]): inactive
ED50 [5]: 5.4 µmol/kg
ED50 (Rattus norvegicus [29]): Weak activity
ED50 (Rattus norvegicus [30]): Weak activity
ED50 [8]: 6.2 µmol/kg
Ki (D(2) dopamine receptor [9]): 64 nM
Ratio [18]: 8.5
ED50 [10]: 7.9 µmol/kg
ED50 [31]: Weak activity
Ki (D(2) dopamine receptor [32]): 28 nM
ED50 [12]: 0.4 µmol/kg
Counts/30 min (Rattus norvegicus [33]): 170
half-life [20]: 1.5 h
Ki [13]: 160 nM
